This is a sample that favours compounds with a hit; in the whole collection about 3% have one here.
UBC13 polyUb: inhibitors of human UBC13 polyubiquitin chain formation | TR-FRET | P61088 | actives 0.47% (n = 330,000) | inhibition, % at 20 µM | AID 485273; in the data active = inhibition above about 45%, passing the limit was not always enough
Target sequence (P61088 whole entry, looked up): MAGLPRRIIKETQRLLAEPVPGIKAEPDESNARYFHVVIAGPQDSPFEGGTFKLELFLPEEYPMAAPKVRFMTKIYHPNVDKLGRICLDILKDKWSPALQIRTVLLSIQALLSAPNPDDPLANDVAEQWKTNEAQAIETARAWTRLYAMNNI
SENP6 inh: SENP6 protease inhibition; Q9GZR1; Recombinant SENP6 catalytic domain, aminoluciferin luminescence; inhibition, % at 10 µM; actives 1.8% (n = 330,000); AID 2599;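 active = inhibition above about 50% at the single tested dose, limit read from the data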;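 also: plate controls were DMSO wells with enzyme for no effect and DMSO wells lacking enzyme for full effect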
Target sequence (Q9GZR1 628-1112 limits assumed): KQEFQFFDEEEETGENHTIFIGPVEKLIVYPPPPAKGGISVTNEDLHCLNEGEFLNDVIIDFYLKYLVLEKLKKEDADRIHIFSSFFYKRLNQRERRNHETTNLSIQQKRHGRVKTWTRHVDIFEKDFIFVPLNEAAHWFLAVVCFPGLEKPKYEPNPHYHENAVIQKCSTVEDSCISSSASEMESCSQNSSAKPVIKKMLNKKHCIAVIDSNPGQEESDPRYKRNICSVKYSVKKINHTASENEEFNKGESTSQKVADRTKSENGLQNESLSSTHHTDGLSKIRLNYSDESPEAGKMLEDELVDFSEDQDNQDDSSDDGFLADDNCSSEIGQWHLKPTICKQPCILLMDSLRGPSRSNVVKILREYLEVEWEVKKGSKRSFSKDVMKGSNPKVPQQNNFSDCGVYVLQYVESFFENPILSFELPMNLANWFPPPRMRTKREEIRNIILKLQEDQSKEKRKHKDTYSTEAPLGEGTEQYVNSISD
SENP8 block-1: inhibitors of human SENP8 protease; Q96LD8; purified SENP8, Z-RLRGG-aminoluciferin cleavage, luminescence; inhibition, % at 10 µM; actives 1.2% (n = 330,000); in the data active = inhibition above about 50%
Apaf1 inhib: blocks human Apaf-1 apoptosome activity | reconstituted apoptosome caspase-3 activity, DEVD-Rh110 fluorescence | inhibition, % at 20 µM | actives 0.71% (n = 330,000); active = inhibition of at least 40% at 20 µM;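 also: plate controls were DMSO wells for no effect and DEVD-CHO caspase inhibitor wells for full effect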
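Material: reconstituted apoptosome with Apaf-1, cytochrome c, caspase-9, procaspase-3, dATP / Buffer or medium: pH 7.5 Hepes buffer with CHAPS, BSA, DTT / Also added: cytochrome c with DEVD-Rh110 / Schedule: compound with Apaf-1, dATP, procaspase-3 30 min, then 50 min reaction, room temperature / Technique: rhodamine 110 fluorescence at Ex 480/Em 540 nm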
SENP7 block: SENP7 protease inhibition; AID 434973; Q9BQF6; recombinant SENP7, Z-RLRGG-aminoluciferin luminescence, 40 min; inhibition, % at 5 µM; actives 1.5% (n = 330,000);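 active = inhibition above about 50% at the single test dose, limit read from the data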;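 also: plate controls were DMSO with enzyme for no effect and no enzyme buffer wells for full effect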
SENP8 block-2: SENP8 (human) protease inhibition. recombinant SENP8, Nedd8 substrate fluorescence. actives 0.64% (n = 360,000). inhibition, % at 20 µM. AID 602440; in the data active = inhibition mostly above about 40%, no sharp cut-off; inactive = mostly below about 27%
Casp3 counter: counter-screen for UBC13 inhibitors: human caspase-3 inhibition; shares compounds with UBC13 polyUb; Recombinant caspase-3, Caspase-Glo 3/7 luminescence, 60 min; inhibition, % at 20 µM; actives 4% (n = 1,400); AID 488856;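 active = mean inhibition across replicates above about 26%, limit read from the data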;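 also: plate controls were DMSO with caspase-3 for no effect and DMSO wells lacking enzyme for full effect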
UBC13 conf: human UBC13 polyubiquitin inhibition, confirmed | shares compounds with UBC13 polyUb | UBC13 polyubiquitination, TR-FRET, biochemical | inhibition, % at 10 µM | actives 68% (n = 1,400) | AID 488859; in the data active = inhibition above about 45%
The depositor's hits bear a star.

For COc1cc(C(=O)NNC(=O)c2cc(S(=O)(=O)N(C)C)ccc2N2CCCC2)cc(OC)c1OC the results were UBC13 polyUb -0.1, SENP6 inh 2.0, SENP8 block-1 -5.4, Apaf1 inhib 3.5, SENP7 block 6.1 and SENP8 block-2 -4.4.
CCCOc1ccc(C(=O)NNC(=S)NC(=O)CC)cc1 was read as UBC13 polyUb 66.4*, SENP6 inh -16.9, SENP8 block-1 7.8, Apaf1 inhib 18.0, SENP7 block 2.0, SENP8 block-2 6.7, Casp3 counter -0.3 and UBC13 conf 82.7*.
`CC(C)CC(C(=O)NC(C)(C)C)N(Cc1ccccc1Cl)C(=O)c1snc(C(N)=O)c1N` (centres undefined) gave UBC13 polyUb 71.0*, SENP6 inh 2.0, SENP8 block-1 2.8, Apaf1 inhib 18.3, SENP7 block 4.2, SENP8 block-2 -304.0, Casp3 counter 4.1 and UBC13 conf 93.1*.
Screening COc1ccccc1C(=O)NCC(=O)NCCCN1CCOCC1 returned UBC13 polyUb -2.3, SENP6 inh 2.3, SENP8 block-1 -13.2, Apaf1 inhib -2.1, SENP7 block -10.8 and SENP8 block-2 12.3.
C/C(=N\NC(=O)CSCc1ccc([N+](=O)[O-])cc1)c1cccc(Br)c1 was read as UBC13 polyUb 46.8*, SENP6 inh -17.2, SENP8 block-1 0.9, Apaf1 inhib 14.5, SENP7 block 3.0, SENP8 block-2 11.6, Casp3 counter -2.2 and UBC13 conf 33.9.
Screening Cc1ccc(C(=O)N/C(=C\c2ccc(-c3ccc(Cl)cc3)o2)C(=O)NCCCN(C)C)cc1 returned UBC13 polyUb 47.4*, SENP6 inh -15.8, SENP8 block-1 -12.0, Apaf1 inhib 19.2, SENP7 block -6.3, SENP8 block-2 -385.2, Casp3 counter -3.3 and UBC13 conf 70.1*.
For CC(C)Oc1ccc(Cl)cc1Nc1nc(NCCO)nc(N2CCCC2)n1 the results were UBC13 polyUb 59.7*, SENP6 inh -21.5, SENP8 block-1 -15.8, Apaf1 inhib 24.6, SENP7 block 3.0, SENP8 block-2 15.3, Casp3 counter 7.8 and UBC13 conf 34.3.
CCOc1ccc(NC(=S)N=Nc2c(O)[nH]c3ccccc23)cc1 was read as UBC13 polyUb 61.1*, SENP6 inh 3.8, SENP8 block-1 2.2, Apaf1 inhib 14.3, SENP7 block 4.9, SENP8 block-2 23.3, Casp3 counter 3.4 and UBC13 conf 76.7*.
Screening COc1ccc(CCN2CCC(Nc3nc4ccccc4n3Cc3ccc(F)cc3)CC2)cc1 returned UBC13 polyUb 48.1*, SENP6 inh -2.6, SENP8 block-1 -1.9, Apaf1 inhib 55.5*, SENP7 block 0.9, SENP8 block-2 4.7, Casp3 counter 1.4 and UBC13 conf 27.2.
For OCCNc1nc(Nc2cc(Cl)ccc2OC2CCCC2)nc(N2CCCC2)n1 the results were UBC13 polyUb 52.1*, SENP6 inh -12.3, SENP8 block-1 -8.2, Apaf1 inhib 33.0, SENP7 block -0.1, SENP8 block-2 11.1, Casp3 counter 1.5 and UBC13 conf 36.7.
For C/C(=N/NC(=O)Nc1ccccc1)c1ccc(C)cc1 the results were UBC13 polyUb -4.3, SENP6 inh -3.3, SENP8 block-1 -5.7, Apaf1 inhib 4.4, SENP7 block -9.0 and SENP8 block-2 25.3.
`COc1ccc(C(=O)Nn2c(SCC(=O)NCc3ccco3)nc3ccccc3c2=O)cc1` gave UBC13 polyUb 70.7*, SENP6 inh 13.4, SENP8 block-1 3.4, Apaf1 inhib 0.0, SENP7 block 3.0, SENP8 block-2 15.0, Casp3 counter 24.8 and UBC13 conf 73.9*.
For COc1ccccc1C(=O)Nc1nc(-c2ccc3c(c2)OCCO3)cs1 the results were UBC13 polyUb 22.0, SENP6 inh 14.4, SENP8 block-1 24.1, Apaf1 inhib 3.5, SENP7 block 3.3 and SENP8 block-2 -188.0.
`CC(C)(C)C(=O)Nc1nc(-c2ccccc2)ns1` gave UBC13 polyUb -6.9, SENP6 inh -19.9, SENP8 block-1 -26.4, Apaf1 inhib 13.5, SENP7 block -3.6 and SENP8 block-2 12.5.
O=C(COC(=O)c1ccccn1)Nc1ncc(C(F)(F)F)cc1Cl was read as UBC13 polyUb -4.9, SENP6 inh -14.3, SENP8 block-1 23.1, Apaf1 inhib 0.1, SENP7 block 0.8 and SENP8 block-2 13.6.
O=C(NCC1CCN(Cc2ccc(F)cc2)CC1)C1CCCN(c2ncnc3c2nc2n3CCCCC2)C1 (centres undefined) was read as UBC13 polyUb 78.5*, SENP6 inh 12.7, SENP8 block-1 0.3, Apaf1 inhib 4.4, SENP7 block 10.5, SENP8 block-2 -3.4, Casp3 counter -2.8 and UBC13 conf 95.4*.
N#Cc1ccc(CN(c2ccncc2)S(=O)(=O)c2ccccc2)cc1 was read as UBC13 polyUb 6.8, SENP6 inh -0.1, SENP8 block-1 8.7, Apaf1 inhib 2.6, SENP7 block 0.1 and SENP8 block-2 9.4.
`COc1ccc(Cl)cc1Nc1nc(NCCO)nc(N2CCCCC2)n1` gave UBC13 polyUb 62.3*, SENP6 inh -14.5, SENP8 block-1 -0.6, Apaf1 inhib 8.2, SENP7 block -0.4, SENP8 block-2 1.7, Casp3 counter 5.9 and UBC13 conf 32.0.
Screening O=C(c1cc(Cl)ccc1O)N1CCN(S(=O)(=O)Cc2ccccc2)CC1 returned UBC13 polyUb 16.0, SENP6 inh -1.9, SENP8 block-1 1.8, Apaf1 inhib -6.0, SENP7 block 6.8 and SENP8 block-2 0.7.
For COc1ccc(C2CC(=O)c3cnc(N4CCc5ccccc54)nc3C2)cc1OC (centres undefined) the results were UBC13 polyUb 59.5*, SENP6 inh -9.2, SENP8 block-1 -4.4, Apaf1 inhib 6.1, SENP7 block 11.5, Casp3 counter 2.5 and UBC13 conf inconclusive.
For Cc1cc(C)c(C(=O)Nc2ccc3c(c2)OCCO3)c(C)c1 the results were SENP8 block-2 23.2.
Screening Cc1cc2cc(CNC(=O)c3ccc(S(=O)(=O)N4CCOCC4)cc3)ccc2n1C returned UBC13 polyUb 3.0, SENP6 inh -8.4, SENP8 block-1 3.3, Apaf1 inhib 35.1, SENP7 block -0.1 and SENP8 block-2 -33.9.
For CCC(CC)NC(=O)COC(=O)CCC(=O)c1ccc(Cl)cc1 the results were UBC13 polyUb -0.2, SENP6 inh 0.1, SENP8 block-1 -5.5, Apaf1 inhib 12.4, SENP7 block -9.2 and SENP8 block-2 9.9.

Compound activity: PubChem BioAssay, Sanford-Burnham Center for Chemical Genomics
